The record followed here is ChEMBL document CHEMBL4219238, “Design, synthesis, molecular modelling and in vitro cytotoxicity analysis of novel carbamate derivatives as inhibitors of Monoacylglycerol lipase” (Bioorg Med Chem, 2018).

Active and inactive are the calls of the source. No cut-off for these calls is given here.

Experiment [1] addresses T1, Monoglyceride lipase (Mus musculus, UniProt O35678).
T1 sequence (O35678 whole entry): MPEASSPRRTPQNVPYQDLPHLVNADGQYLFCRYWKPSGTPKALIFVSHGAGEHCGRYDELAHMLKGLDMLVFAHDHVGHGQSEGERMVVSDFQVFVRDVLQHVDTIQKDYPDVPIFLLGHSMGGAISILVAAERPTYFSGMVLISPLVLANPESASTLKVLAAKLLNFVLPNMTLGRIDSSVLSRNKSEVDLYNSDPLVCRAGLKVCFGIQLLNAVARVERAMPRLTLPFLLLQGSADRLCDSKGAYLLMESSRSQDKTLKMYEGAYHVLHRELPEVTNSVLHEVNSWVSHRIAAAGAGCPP
Nature of the experiment: Inhibition of MAGL in mouse B16-F10 cells using 7-HRA as substrate preincubated for 60 mins followed by substrate addition measured every 2.5 mins for 2 hrs by fluorescence assay. The class given is cell-based.

Experiment [2] has as its system B16-F10. Description: Antiproliferative activity against mouse B16F10 cells at 10 uM after 48 hrs by Cyto Tracker red dye based flow cytometry. The format is functional, cell-based. In a few lines: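 B16-F10 cells (Iscove's medium, 10% heat-inactivated FBS, 37 °C, 5% CO2) exposed to compound or DMSO for 48 h, stained with CytoTrack Red 628/643 and analysed by flow cytometry. Proliferation index (average number of cells that an initial cell became) expressed as fold change over DMSO control; n = 3; one-way ANOVA with Tukey post-test.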

In experiment [3] the target is T2, Monoglyceride lipase (Homo sapiens, UniProt Q99685).
T2 sequence (Q99685 whole entry): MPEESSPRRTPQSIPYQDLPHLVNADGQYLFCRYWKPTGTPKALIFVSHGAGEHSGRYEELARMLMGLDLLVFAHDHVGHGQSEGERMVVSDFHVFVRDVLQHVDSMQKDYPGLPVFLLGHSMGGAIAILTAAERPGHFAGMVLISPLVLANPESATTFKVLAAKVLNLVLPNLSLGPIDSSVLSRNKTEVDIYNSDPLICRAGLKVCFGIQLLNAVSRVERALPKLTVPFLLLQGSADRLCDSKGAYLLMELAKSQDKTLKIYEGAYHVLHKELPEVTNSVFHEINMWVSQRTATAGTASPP
Description: Inhibition of recombinant human MAGL using 7-HRA as substrate preincubated for 60 mins followed by substrate addition by fluorescence assay.

The subject of experiment [4] is MCF7. Description: Induction of apoptosis in human MCF7 cells at 10 nM after 48 hrs by Annexin V-FITC/propidium iodide staining based flow cytometry. The format is functional, cell-based. On the technique in general: A flow cytometer gives signals particle by particle.
Experiment [5] relates to MCF7. Nature of the experiment: Induction of apoptosis in human MCF7 cells at 20 uM after 48 hrs by Annexin V-FITC/propidium iodide staining based flow cytometry. The format is functional, cell-based. The procedure, abridged:
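MCF7 cells grown in 50% DMEM high glucose / 50% Ham's F-12 with 10% heat-inactivated FBS at 37 °C, 5% CO2, then exposed 48 h to compound or DMSO vehicle. Cells stained with annexin V plus 5 µg/ml PI in HEPES/NaCl/CaCl2 binding buffer. Flow cytometry on 10,000 cells per sample. Apoptotic = AnnV+/PI− plus AnnV+/PI+. n=3, mean ± S.E.M.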

The target of experiment [6] is T1, Monoglyceride lipase. Description: […] of MAGL in mouse B16-F10 cells using 7-HRA as substrate preincubated for 60 mins followed by substrate addition measured every 2.5 mins for 2 hrs by fluorescence assay. The class given is cell-based.
Experiment [7] addresses T3, Monoglyceride lipase (Homo sapiens) (UniProt Q99685).
T3 sequence (whole entry): T2 sequence (Q99685 whole entry)
Description: Inhibition of MAGL in human MCF7 cells at 10 uM using 7-HRA as substrate preincubated for 6 hrs followed by substrate addition by fluorescence assay. The format is cell-based. In a few lines:
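MCF7 cells cultured 6 h with 10 μM compound or DMSO, then lysed; MAGL activity measured on total cell lysate using the 7-HRA fluorogenic assay.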

In experiment [8] the test system is B16-F10. Description: Induction of apoptosis in mouse B16F10 cells assessed as live cells at 10 uM after 48 hrs by Annexin V-FITC/propidium iodide staining based flow cytometry (reference value: 88.04%). The class given is functional.
For experiment [9], the target named is T4, Fatty-acid amide hydrolase 1 (Homo sapiens) (UniProt O00519).
T4 sequence (whole entry): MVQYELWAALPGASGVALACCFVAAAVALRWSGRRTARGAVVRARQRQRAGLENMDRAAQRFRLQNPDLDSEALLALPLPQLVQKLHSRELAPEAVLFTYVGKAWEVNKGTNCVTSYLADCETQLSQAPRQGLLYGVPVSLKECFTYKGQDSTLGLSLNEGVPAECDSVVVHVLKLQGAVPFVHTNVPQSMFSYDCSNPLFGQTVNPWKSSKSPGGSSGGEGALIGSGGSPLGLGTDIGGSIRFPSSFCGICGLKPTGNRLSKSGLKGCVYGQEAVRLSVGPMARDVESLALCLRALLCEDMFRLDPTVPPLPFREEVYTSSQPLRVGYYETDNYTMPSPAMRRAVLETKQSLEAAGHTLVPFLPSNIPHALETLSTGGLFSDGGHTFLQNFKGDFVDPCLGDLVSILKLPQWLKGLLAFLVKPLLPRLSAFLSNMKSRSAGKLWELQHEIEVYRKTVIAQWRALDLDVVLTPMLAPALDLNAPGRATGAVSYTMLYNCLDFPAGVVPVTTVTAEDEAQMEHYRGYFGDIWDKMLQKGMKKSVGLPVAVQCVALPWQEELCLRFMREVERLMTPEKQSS
Description: Inhibition of human FAAH at 10 uM using AAMCA as substrate preincubated for 1 hr followed by substrate addition measured after 30 mins by fluorescence assay relative to control. In a few lines: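 Recombinant human FAAH (C-terminal His-tagged, Sf21), 1 U/well, in 50 mM Tris-HCl, 1 mM EDTA, pH 9, preincubated 1 h at room temperature with 10 μM compound (final). AAMCA added to 20 μM final; fluorescence (ex 360/em 460 nm) read every 3 min for 30 min. Rate by linear regression, no-enzyme background subtracted, normalised to no-inhibitor control.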

In experiment [10] the test system is B16-F10. Nature of the experiment: Induction of apoptosis in mouse B16F10 cells assessed as late apoptotic cells at 10 uM after 48 hrs by Annexin V-FITC/propidium iodide staining based flow cytometry (reference value: 7.39%). The class given is functional.
For experiment [11], the system named is B16-F10. Description: Induction of apoptosis in mouse B16F10 cells assessed as necrotic cells at 10 uM after 48 hrs by Annexin V-FITC/propidium iodide staining based flow cytometry (reference value: 2.62%). The class given is functional.
Experiment [12] has as its target T5, Monoglyceride lipase (Mus musculus) (UniProt O35678).
T5 sequence (whole entry): T1 sequence (O35678 whole entry)
Description: Inhibition of MAGL in mouse B16-F10 intact cells at 10 uM using 7-HRA as substrate preincubated for 6 hrs followed by substrate addition by fluorescence assay. The format is cell-based. The procedure, abridged: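 Intact B16-F10 cells cultured 6 h with compound or DMSO, homogenised 30 min at 4 °C in lysis buffer and spun 1,500 × g 5 min. 1 μg lysate assayed with 10 μM 7-HRA (ex 571/em 588 nm); 5-min values reported; mean ± SEM, n = 3.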

The subject of experiment [13] is B16-F10. Description: Induction of apoptosis in mouse B16F10 cells assessed as early apoptotic cells at 10 uM after 48 hrs by Annexin V-FITC/propidium iodide staining based flow cytometry (reference value: 1.75%). The format is functional.
In experiment [14] the target is T3, Monoglyceride lipase (Homo sapiens). Description: Inhibition of recombinant human MAGL assessed as residual activity at 10 uM using 7-HRA as substrate preincubated for 60 mins followed by substrate addition by fluorescence assay relative to control. The procedure, abridged: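 Recombinant human MAGL (C-terminal His-tagged, E. coli), 25 ng/well, in 50 mM Tris-HCl pH 7.4, 1 mM EDTA, 10% DMSO final. Preincubated with inhibitor or DMSO 60 min at room temperature, then 5 μM 7-HRA (final) added. Resorufin fluorescence (ex 571/em 588 nm) converted via calibration curve. Rates from linear regression, no-enzyme background subtracted, normalised to no-inhibitor control. IC50 taken at 30 min by variable-slope sigmoid fit.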

The subject of experiment [15] is MCF7. Nature of the experiment: Induction of apoptosis in human MCF7 cells at 10 uM after 48 hrs by Annexin V-FITC/propidium iodide staining based flow cytometry. The format is functional, cell-based. The procedure, abridged: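 HEK293T (DMEM with 10% FBS) or MCF7 (DMEM/Ham's F-12 1:1, 10% FBS) cells treated 48 h with 10 μM compound or DMSO. Staining with Alexa Fluor 488 annexin V plus 5 μg/ml PI in HEPES/NaCl/CaCl2 binding buffer; 10,000 cells per sample read by flow cytometry; n = 3, mean ± S.E.M.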

As to `O=C(Nc1cccc(-c2ccc(C(F)(F)F)cc2)c1)OCC1CCCCC1`, the IC50 in [1] (read-out: IC50) is 17.4 µM. Further, the result in experiment [2] was inactive.

Consider `O=C(Nc1cccc(-c2ccccc2)c1)OCc1ccco1`, for which the IC50 entry in [3] and in experiment [1] (b16-f10) was “Nd(Insoluble)” throughout.

As to `COc1ccc(-c2ccc(-c3cn(C(=O)N4CCCCC4c4ccccc4)nn3)cc2)cc1` (configuration not stated), in [4], the result was inactive.

In the case of `O=C(Oc1ccc([N+](=O)[O-])cc1)N1CCC(C(O)(c2ccc3c(c2)OCO3)c2ccc3c(c2)OCO3)CC1`, the result in [5] was Active.

In the case of `O=C(Nc1cccc(-c2ccccc2)c1)OCCc1ccccc1`, the 50% inhibitory concentration (IC50) in [1] (read-out: IC50) was found to be 17.1 µM. In addition, in experiment [2], the result was inactive.

In experiment [6], `O=C(Nc1cccc(-c2ccccc2)c1)Nc1cccc(-c2ccccc2)c1` returned an EC50 of 5.76 µM.

Take `O=C(Nc1cccc(-c2ccc(C(F)(F)F)cc2)c1)OCc1ccccc1`: the inhibition result in [7] and in [12] was “Active” each time. Also, the Activity in experiment [8] came to 64.51%; in [10], 22.65%; in [11], 2.96%; in [13], 9.89%; in [14], 82%. Besides, the inhibition in [9] is 15%. For the same compound, the IC50 came to 4.5 µM in experiment [3] (read-out: IC50) and 9.41 µM in experiment [1] (read-out: IC50). Moreover, the outcome in [2] was Active.

For `O=C(Nc1cccc(-c2ccccc2)c1)OCc1ccccc1`, the results for the IC50 in experiment [3] (read-out: IC50) and in experiment [1] (read-out: IC50) were 11.1 µM and 16.5 µM, respectively. Further, the result in experiment [2] was inactive.

As to `O=C(Nc1cccc(-c2ccccc2)c1)OC1CCCCC1`, the Activity is 79.55% in [8]; 13.54% in experiment [10]; 5.48% in [11]; 1.43% in [13]; 66% in experiment [14]. The results for the IC50 in experiment [3] (read-out: IC50) and in [1] (read-out: IC50) were 9.1 µM and 19.8 µM, respectively. For the same compound, the outcome in experiment [2] was inactive.

In experiment [9], `CCCCCCCC/C=C\CCCCCCCC(=O)NCC` returned an inhibition of 99%. Also, in experiment [15], the result was inactive.

On to `O=C(Nc1cccc(-c2ccc(F)cc2)c1)OCc1ccccc1`, for which the IC50 in experiment [1] (read-out: IC50) amounted to 15.6 µM. For the same compound, in experiment [2], the result was inactive.

As for `O=C(Nc1cccc(-c2ccc(F)cc2)c1)OCC1CCCCC1`, in [1] (read-out: IC50), the IC50 was found to be 26.7 µM. For the same compound, the outcome in experiment [2] was inactive.

For orientation: IC50 means the point on the concentration scale where inhibition reaches its midpoint. Usually EC50 stands for the concentration at which the effect is half-maximal. Read a high EC50 as a less potent agent. One may read the inhibition as the share of the control response that was lost under treatment.
